Reference: ChEMBL document CHEMBL1124180, “Asymmetric synthesis and properties of the enantiomers of the antibacterial agent 7-(3-aminopyrrolidin-1-yl)-1-(2,4-difluorophenyl)-1,4-dihydro-6- fluoro-4-oxo-1,8-naphthyridine-3-carboxylic acid hydrochloride” (J Med Chem, 1988)

Tests used:
Providencia stuartii = assay: In vitro activity against Providencia stuartii (CMX 640); assay type: functional
In short: (§1)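 MIC determined by agar dilution on brain-heart infusion agar under aerobic conditions.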

[1] = Solubility in aqueous media 0.15 N sulfate, pH 5.4; assay type: physicochemical; settings: read-out: S
Clostridium perfringens [2] = assay: In vitro activity against Clostridium perfringens (104AT13124); assay type: functional
In short: (§2)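 MIC for anaerobic bacteria, measured on Wilkins-Chalgren agar.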

Staphylococcus aureus [3] = assay: In vitro activity against Staphylococcus aureus(45 RAR2); assay type: functional; in short: as §1
Clostridium perfringens [4] = assay: In vitro activity against Clostridium perfringens (788); assay type: functional; in short: as §2
Phocaeicola vulgatus = assay: In vitro activity against Bacteroides vulgatus(792); assay type: functional
In short: (§3)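 MIC determined under anaerobic conditions on Wilkins-Chalgren agar.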

Bacteroides fragilis [5] = assay: In vitro activity against Bacteroides fragilis (784); assay type: functional; in short: as §3
Bacteroides fragilis [6] = assay: In vitro activity against Bacteroides fragilis (SFM2906A); assay type: functional; in short: as §3
Escherichia coli [7] = assay: In vitro activity against Escherichia coli (H560); assay type: functional
In short: (§4)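 MIC for aerobic bacteria, measured on brain-heart infusion agar.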

Escherichia coli [8] = assay: In vitro activity against Escherichia coli (SS).; assay type: functional; in short: as §4
[9] = Solubility in aqueous media urine, pH 7.0; assay type: physicochemical; settings: read-out: S
Staphylococcus aureus [10] = assay: In vitro activity against Staphylococcus aureus(CMX 686B); assay type: functional; in short: as §1
Bacteroides fragilis [11] = assay: In vitro activity against Bacteroides fragilis (UC-2); assay type: functional; in short: as §3
Parvimonas micra = assay: In vitro activity against Peptostreptococcus micros (ATCC 33270); assay type: functional; in short: as §3
Fusobacterium = assay: In vitro activity against Fusobacterium sp.(GS-10); assay type: functional; in short: as §3
[12] = tested on: Peptostreptococcus anaerobius; assay: In vitro activity against Peptostreptococcus anaerobius (ATCC 27337); assay type: functional; in short: as §3
Streptococcus equinus = assay: In vitro activity against Streptococcus bovis (A5169).; assay type: functional; in short: as §1
[13] = Solubility in aqueous media urine, pH 5.1; assay type: physicochemical; settings: read-out: S
[14] = Solubility in aqueous media 0.1 N chloride, pH 6.5; assay type: physicochemical; settings: read-out: S
Veillonella parvula = assay: In vitro activity against Veillonella parvula (ATCC 10790); assay type: functional
In short: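 Anaerobic MICs measured by agar dilution on Wilkins-Chalgren agar.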

Escherichia coli [15] = assay: In vitro activity against Escherichia coli (DC-2); assay type: functional; in short: as §4
Staphylococcus aureus [16] = assay: In vitro activity against Staphylococcus aureus(CMX 503A); assay type: functional; in short: as §1
[17] = Solubility in aqueous media urine, pH 6.3; assay type: physicochemical; settings: read-out: S
Micrococcus luteus [18] = assay: In vitro activity against Micrococcus luteus (ATCC 9341); assay type: functional; in short: as §1
Streptococcus pyogenes = assay: In vitro activity against Streptococcus pyogenes (EES61); assay type: functional; in short: as §1
[19] = tested on: Staphylococcus epidermidis; assay: In vitro activity against Staphylococcus epidermidis (3519); assay type: functional; in short: as §1
Staphylococcus aureus [20] = assay: In vitro activity against Staphylococcus aureus(CMX 553); assay type: functional; in short: as §1
Finegoldia magna = assay: In vitro activity against Peptococcus magnus (ATCC 29328); assay type: functional; in short: as §3
Fusobacterium nucleatum = assay: In vitro activity against Fusobacterium nucleatum (ATCC 25586); assay type: functional; in short: as §3
Escherichia coli [21] = assay: In vitro activity against Escherichia coli (KNK437); assay type: functional; in short: as §4
Mus musculus = assay: In vivo activity against Staphylococcus aureus NCTC 10649, administered po( each compound tested at 3 doses with 10 animals); assay type: functional
In short: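 Mice were challenged intraperitoneally with the organism. The compound was given orally as a total dose split into equal portions at 1 and 5 h post-infection. Three doses were used, with 10 animals per dose.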

[22] = tested on: Bacteroides thetaiotaomicron; assay: In vitro activity against Bacteroides thetaiotaomicron (106); assay type: functional; in short: as §3
Micrococcus luteus [23] = assay: In vitro activity against Micrococcus luteus (ATCC 4698); assay type: functional; in short: as §1
Prevotella disiens = assay: In vitro activity against Bacteroides disiens (ATCC 29426); assay type: functional; in short: as §3
Bacteroides fragilis [24] = assay: In vitro activity against Bacteroides fragilis (105AT25285); assay type: functional; in short: as §3
Staphylococcus aureus [25] = assay: In vitro activity against Staphylococcus aureus (A5177); assay type: functional; in short: as §1
[26] = tested on: Peptoniphilus asaccharolyticus; assay: In vitro activity against Peptococcus asaccharolyticus (ATCC 14963).; assay type: functional; in short: as §3
Clostridioides difficile = assay: In vitro activity against Clostridium difficile (ATCC 9689); assay type: functional

Work on `Cl.N[C@H]1CCN(c2nc3c(cc2F)c(=O)c(C(=O)O)cn3-c2ccc(F)cc2F)C1` yielded an MIC (Providencia stuartii) of 1.56 µg/mL, a solubility [1] of 8.7 µg/mL and an MIC (Clostridium perfringens [2]) of 0.12 µg/mL. For the same compound, the MIC (Staphylococcus aureus [3]) was 0.05 µg/mL, the MIC (Clostridium perfringens [4]) was 0.12 µg/mL and the MIC (Phocaeicola vulgatus) was 0.5 µg/mL. For the same compound, the MIC (Bacteroides fragilis [5]) was 0.25 µg/mL, the MIC (Bacteroides fragilis [6]) was 0.25 µg/mL and the MIC (Escherichia coli [7]) was 0.01 µg/mL. For the same compound, the MIC (Escherichia coli [8]) was 2 ng/mL, the solubility [9] was 17.1 µg/mL and the MIC (Staphylococcus aureus [10]) was 0.05 µg/mL. For the same compound, the MIC (Bacteroides fragilis [11]) was 0.25 µg/mL, the MIC (Parvimonas micra) was 0.06 µg/mL and the MIC (Fusobacterium) was 0.25 µg/mL. For the same compound, the MIC [12] was 0.12 µg/mL, the MIC (Streptococcus equinus) was 0.2 µg/mL and the solubility [13] was 32.4 µg/mL. For the same compound, the solubility [14] was 4.5 µg/mL, the MIC (Veillonella parvula) was 0.25 µg/mL and the MIC (Escherichia coli [15]) was 0.2 µg/mL. The MIC (Staphylococcus aureus [16]) was 0.05 µg/mL, the solubility [17] was 20.7 µg/mL and the MIC (Micrococcus luteus [18]) was 0.78 µg/mL. It also gave an MIC (Streptococcus pyogenes) of 0.1 µg/mL, an MIC [19] of 0.05 µg/mL and an MIC (Staphylococcus aureus [20]) of 0.05 µg/mL. For the same compound, the MIC (Finegoldia magna) was 0.06 µg/mL, the MIC (Fusobacterium nucleatum) was 0.25 µg/mL and the MIC (Escherichia coli [21]) was 0.1 µg/mL. It also gave an ED50 (Mus musculus) of 0.8 mg/kg, an MIC [22] of 0.5 µg/mL and an MIC (Micrococcus luteus [23]) of 0.78 µg/mL. The MIC (Prevotella disiens) was 1 µg/mL, the MIC (Bacteroides fragilis [24]) was 0.25 µg/mL and the MIC (Staphylococcus aureus [25]) was 0.05 µg/mL. The MIC [26] was 0.12 µg/mL and the MIC (Clostridioides difficile) was 1 µg/mL.
